From ChEMBL document CHEMBL3992493, “New approach of delivering cytotoxic drugs towards CAIX expressing cells: A concept of dual-target drugs” (Eur J Med Chem, 2017)
Active and inactive are the calls of the source. The calls are words filed in the database; no cut-off is given here.

Key:
[1] = tested on: MDCK; test: Cytotoxicity against carbonic anhydrase 9 knockdown MDCK cells assessed as reduction in cell viability preincubated for 2 hrs followed by 72 hrs incubation under normoxic condition by Alamar blue assay; format: cell-based; details: Canis lupus familiaris
[2] = target: Carbonic anhydrase 12 (Homo sapiens, UniProt O43570); test: Binding affinity to recombinant human carbonic anhydrase 12 after 15 mins by stopped-flow CO2 hydration assay
Chain of Carbonic anhydrase 12 (O43570 whole entry): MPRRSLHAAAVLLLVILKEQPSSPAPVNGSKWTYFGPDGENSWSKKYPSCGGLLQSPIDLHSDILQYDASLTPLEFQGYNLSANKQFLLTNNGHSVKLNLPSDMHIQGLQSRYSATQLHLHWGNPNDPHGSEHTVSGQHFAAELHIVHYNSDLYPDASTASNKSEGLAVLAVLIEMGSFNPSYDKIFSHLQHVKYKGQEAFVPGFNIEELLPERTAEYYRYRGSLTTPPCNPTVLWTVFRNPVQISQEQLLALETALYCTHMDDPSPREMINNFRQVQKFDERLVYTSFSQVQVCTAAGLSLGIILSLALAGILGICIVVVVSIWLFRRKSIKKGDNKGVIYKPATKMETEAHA

[3] = target: Carbonic anhydrase 1 (Homo sapiens, UniProt P00915); test: Binding affinity to recombinant human carbonic anhydrase 1 after 15 mins by stopped-flow CO2 hydration assay
Chain of Carbonic anhydrase 1 (P00915 whole entry): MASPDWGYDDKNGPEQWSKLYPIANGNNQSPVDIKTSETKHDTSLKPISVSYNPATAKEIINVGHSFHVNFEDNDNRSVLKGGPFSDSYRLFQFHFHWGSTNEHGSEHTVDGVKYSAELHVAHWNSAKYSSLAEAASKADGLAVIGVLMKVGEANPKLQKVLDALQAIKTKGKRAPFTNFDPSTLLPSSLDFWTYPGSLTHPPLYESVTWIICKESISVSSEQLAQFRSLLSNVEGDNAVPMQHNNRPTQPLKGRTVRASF

[4] = tested on: MDCK; test: Cytotoxicity against carbonic anhydrase 9 knockdown MDCK cells assessed as reduction in cell viability after 2 hrs under hypoxic condition by Alamar blue assay; format: cell-based; details: Canis lupus familiaris
Method in brief: (§1)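 MDCK cells transfected with human CAIX (CAIX+) or scrambled control vector (CAIX−), in DMEM/10% FBS, seeded and attached overnight. Medium replaced with pre-equilibrated hypoxic DMEM (0.2% O2, 5% CO2) for 24 h. Compounds in DMSO (0.5%) added for 2 h, then washed off. Cells regrown 72 h in normoxia. Viability read by alamarBlue conversion for 2 h under normoxia.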

[5] = tested on: MDCK; test: Cytotoxicity against MDCK cells expressing carbonic anhydrase 9 assessed as reduction in cell viability after 2 hrs under hypoxic condition by Alamar blue assay; format: functional, cell-based; details: Canis lupus familiaris; method in brief: as §1
[6] = tested on: MDCK; test: Cytotoxicity against MDCK cells expressing carbonic anhydrase 9 assessed as reduction in cell viability preincubated for 2 hrs followed by 72 hrs incubation under normoxic condition by Alamar blue assay; format: functional, cell-based; details: Canis lupus familiaris
Method in brief: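 CAIX-overexpressing or scrambled-vector MDCK cells in DMEM/10% FBS, attached overnight, held 24 h at 21% O2/5% CO2. Drug added (0.5% DMSO vehicle) for 2 h, washed off, then 72 h further normoxic growth. Viability measured by 2 h alamarBlue conversion under normoxia.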

[7] = target: Carbonic anhydrase 9 (Homo sapiens, UniProt Q16790); test: Binding affinity to recombinant human carbonic anhydrase 9 after 15 mins by stopped-flow CO2 hydration assay
[8] = target: Carbonic anhydrase 2 (Homo sapiens, UniProt P00918); test: Binding affinity to recombinant human carbonic anhydrase 2 after 15 mins by stopped-flow CO2 hydration assay
[9] = tested on: MDCK; test: Cytotoxicity against carbonic anhydrase 9 knockdown MDCK cells assessed as reduction in cell viability incubated for 24 hrs measured after 7 days under normoxic condition by methylene blue staining based clonogenic survival assay; design: species or system Canis lupus familiaris; details: dog
Method in brief: (§2)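 Clonogenic assay: confluent, high-density MDCK CAIX+/CAIX− cells were exposed to drug for 24 h at 0.2% or 21% O2. Cells were then trypsinized and reseeded in triplicate at known numbers. Colonies grew 7 days and were fixed/stained with 0.4% methylene blue in 70% ethanol. Surviving fraction was normalized to 0.5% DMSO vehicle; three independent biological repeats.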

[10] = tested on: MDCK; test: Cytotoxicity against MDCK cells expressing carbonic anhydrase 9 assessed as reduction in cell viability incubated for 24 hrs measured after 7 days under hypoxic condition by methylene blue staining based clonogenic survival assay; format: functional; details: Canis lupus familiaris; method in brief: as §2
[11] = tested on: MDCK; test: Cytotoxicity against carbonic anhydrase 9 knockdown MDCK cells assessed as reduction in cell viability incubated for 24 hrs measured after 7 days under hypoxic condition by methylene blue staining based clonogenic survival assay; design: species or system Canis lupus familiaris; details: dog; method in brief: as §2
[12] = tested on: MDCK; test: Cytotoxicity against carbonic anhydrase 9 knockdown MDCK cells assessed as reduction in cell viability after 72 hrs under normoxic condition by Alamar blue assay; format: cell-based; details: Canis lupus familiaris
[13] = tested on: MDCK; test: Cytotoxicity against MDCK cells expressing carbonic anhydrase 9 assessed as reduction in cell viability after 72 hrs under normoxic condition by Alamar blue assay; format: functional, cell-based; details: Canis lupus familiaris
[14] = tested on: MDCK; test: Cytotoxicity against MDCK cells expressing carbonic anhydrase 9 assessed as reduction in cell viability after 72 hrs under hypoxic condition by Alamar blue assay; format: functional, cell-based; details: Canis lupus familiaris
[15] = tested on: MDCK; test: Cytotoxicity against MDCK cells expressing carbonic anhydrase 9 assessed as reduction in cell viability incubated for 24 hrs measured after 7 days under normoxic condition by methylene blue staining based clonogenic survival assay; format: functional; details: Canis lupus familiaris; method in brief: as §2
[16] = tested on: MDCK; test: Cytotoxicity against carbonic anhydrase 9 knockdown MDCK cells assessed as reduction in cell viability after 72 hrs under hypoxic condition by Alamar blue assay; format: cell-based; details: Canis lupus familiaris
[17] = tested on: MDCK; test: Cytotoxicity against carbonic anhydrase 9 knockdown MDCK cells assessed as reduction in cell viability at 50 nM pretreated for 1 hr followed by 4 Gy irradiation under anoxic condition by Alamar blue assay; format: cell-based, Canis lupus familiaris; details: dog, 0.05 µM
Method in brief: (§3)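 ATR inhibitor plus radiation: MDCK CAIX+/CAIX− cells were preconditioned 24 h under normoxia (21% O2) or anoxia (≤0.02% O2). Compound in 0.5% DMSO was added 1 h before X-irradiation, 2 Gy normoxic or 4 Gy anoxic. Total compound exposure was 72 h, then washout and 72 h normoxic regrowth. Readout was 2 h alamarBlue conversion, as relative viability.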

[18] = tested on: MDCK; test: Cytotoxicity against MDCK cells expressing carbonic anhydrase 9 assessed as reduction in cell viability at 50 nM pretreated for 1 hr followed by 4 Gy irradiation under anoxic condition by Alamar blue assay; format: functional, cell-based; details: Canis lupus familiaris; method in brief: as §3
[19] = tested on: MDCK; test: Cytotoxicity against carbonic anhydrase 9 knockdown MDCK cells assessed as reduction in cell viability at 50 nM pretreated for 72 hrs followed by 72 hrs incubation under normoxic condition by Alamar blue assay; format: cell-based, Canis lupus familiaris; details: dog, 0.05 µM
Method in brief: (§4)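 ATR inhibitor without irradiation: MDCK CAIX+ or scrambled-control CAIX− cells were preconditioned 24 h at ≤0.02% O2 (anoxia) or 21% O2. Compound was added in 0.5% DMSO for 72 h, then washed off. Cells regrew 72 h under normoxia, followed by 2 h alamarBlue conversion. Viability is relative to control.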

[20] = tested on: MDCK; test: Cytotoxicity against MDCK cells expressing carbonic anhydrase 9 assessed as reduction in cell viability at 50 nM pretreated for 72 hrs followed by 72 hrs incubation under normoxic condition by Alamar blue assay; format: functional, cell-based; details: Canis lupus familiaris; method in brief: as §4
[21] = tested on: MDCK; test: Cytotoxicity against MDCK cells expressing carbonic anhydrase 9 assessed as reduction in cell viability at 50 nM after 72 hrs under anoxic condition by Alamar blue assay; format: functional, cell-based; details: Canis lupus familiaris; method in brief: as §4
[22] = tested on: MDCK; test: Cytotoxicity against carbonic anhydrase 9 knockdown MDCK cells assessed as reduction in cell viability at 50 nM after 72 hrs under anoxic condition by Alamar blue assay; format: cell-based, Canis lupus familiaris; details: dog, 0.05 µM; method in brief: as §4
[23] = tested on: MDCK; test: Cytotoxicity against MDCK cells expressing carbonic anhydrase 9 assessed as reduction in cell viability at 50 nM pretreated for 1 hr followed by 2 Gy irradiation under normoxic condition by Alamar blue assay; format: functional, cell-based; details: Canis lupus familiaris; method in brief: as §3

SMILES | Ki [7] | IC50 [1] | Ki [2] | Ki [3] | IC50 [4] | IC50 [5] | IC50 [6] | Ki [8] | other results
NS(=O)(=O)c1ccc(CCNC(=O)CCCc2ccc(N(CCCl)CCCl)cc2)cc1 | 4.61 µM | 18 µM | 10.2 µM | 8.4 µM | 18 µM | 100 µM | 100 µM | 0.45 µM | –
O=C(O)CCCc1ccc(N(CCCl)CCCl)cc1 [CHLORAMBUCIL] | > 50 µM | 93 µM | > 50 µM | > 50 µM | 100 µM | > 100 µM | > 100 µM | > 50 µM | –
NS(=O)(=O)c1ccc(CNC(=O)OCCCCc2ccc(N(CCCl)CCCl)cc2)cc1 | 4.13 µM | 86 µM | 9.57 µM | 6.14 µM | 52 µM | 100 µM | 98 µM | 0.265 µM | –
Cn1nnc2c(C(N)=O)ncn2c1=O [TEMOZOLOMIDE] | > 50 µM | – | > 50 µM | > 50 µM | – | – | – | > 50 µM | Activity [9]: Toxic; Activity [10]: Active; Activity [11]: Toxic; IC50 [12]: 775 µM; IC50 [13]: > 1000 µM; IC50 [14]: > 1000 µM; Activity [15]: Active; IC50 [16]: 1000 µM
NS(=O)(=O)c1ccc(NC(=O)OCCCCc2ccc(N(CCCl)CCCl)cc2)cc1 | 2.74 µM | 8 µM | 9.38 µM | 5.58 µM | 8 µM | 62 µM | 56 µM | 0.553 µM | –
CNCc1ccc(-c2cc(-c3nc(-c4ccc(S(=O)(=O)C(C)C)cc4)cnc3NS(N)(=O)=O)on2)cc1 | > 50 µM | – | > 50 µM | > 50 µM | – | – | – | > 50 µM | Activity [17]: Non-Toxic; Activity [18]: inactive; Activity [19]: Toxic; Activity [20]: Active; Activity [21]: Active; Activity [22]: Toxic; Activity [23]: inactive

Continued, in another order:

Ki [7] | SMILES | IC50 [1] | Ki [2] | Ki [3] | IC50 [4] | IC50 [5] | IC50 [6] | Ki [8] | other results
> 50 µM | Nc1n[n+]([O-])c2ccccc2[n+]1[O-] [TIRAPAZAMINE] | > 300 µM | > 50 µM | > 50 µM | < 50 µM | 95 µM | > 300 µM | > 50 µM | –
0.176 µM | Cn1nnc2c(C(=O)Nc3nnc(S(N)(=O)=O)s3)ncn2c1=O | – | – | – | – | – | – | – | IC50 [12]: > 1000 µM; IC50 [13]: > 1000 µM; IC50 [14]: > 1000 µM; IC50 [16]: > 1000 µM
0.383 µM | NS(=O)(=O)c1ccc(CCNc2n[n+]([O-])c3ccccc3[n+]2[O-])cc1 | > 300 µM | – | – | 300 µM | > 300 µM | > 300 µM | – | –
